Test results reported in article PMC3058861 (Archives of biochemistry and biophysics, 2010).
Values after ≈ are worked out from the molar mass of the structure shown. Where a name gives a salt, the structure may show the parent alone. Read-outs that look alike come from different tables or passages of the source.

How the values were obtained:
hSULT2A1 [1] = biological target: T1, hSULT2A1 (Homo sapiens, UniProt Q06520); assay: Kinetics of DHEA sulfation catalyzed by recombinant hSULT2A1; assay type: biochemical; conditions: for substrate inhibition by DHEA: 0.1-2.0 μM DHEA; for substrate inhibition by PAPS: 1.0-300 μM PAPS
T1 sequence (Q06520 1-285): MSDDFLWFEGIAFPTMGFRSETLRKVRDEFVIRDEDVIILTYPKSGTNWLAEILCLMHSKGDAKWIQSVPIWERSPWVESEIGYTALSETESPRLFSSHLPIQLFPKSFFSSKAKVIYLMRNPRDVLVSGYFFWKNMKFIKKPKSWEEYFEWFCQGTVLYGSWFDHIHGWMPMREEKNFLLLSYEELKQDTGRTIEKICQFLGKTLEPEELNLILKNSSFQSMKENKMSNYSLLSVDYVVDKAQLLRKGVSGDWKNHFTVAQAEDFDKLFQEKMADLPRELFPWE

[2] = Determination of DHEA solubility by light scattering; assay type: physicochemical; conditions: potassium phosphate buffer, pH 7, aqueous buffer
hSULT2A1-PAP complex = biological target: T2, hSULT2A1-PAP complex (Homo sapiens, UniProt Q06520); assay: Ligand binding to the hSULT2A1-PAP complex by intrinsic tryptophan fluorescence
T2 sequence (Q06520 1-285): T1 sequence (Q06520 1-285)

hSULT2A1 [3] = biological target: T1, hSULT2A1; assay: Ligand binding to ligand-free hSULT2A1 by intrinsic tryptophan fluorescence; conditions: read-out: dissociation constant (hyperbolic single site); ligand-free enzyme, pH 7.0, 37 °C
hSULT2A1-DHEAS complex = biological target: T3, hSULT2A1-DHEAS complex (Homo sapiens, UniProt Q06520); assay type: binding; conditions: for Kd: enzyme pretreated with 80 μM (0.08 mM) DHEAS
T3 sequence (Q06520 1-285): T1 sequence (Q06520 1-285)
How it was run: (§1)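 Purified recombinant hSULT2A1 at 25 nM (dimer basis) was equilibrated 15 min, then pretreated with 80 μM DHEA or 80 μM DHEAS. Test ligand (1.0–300 μM) was added stepwise with stirring at 37 ± 2 °C, and intrinsic tryptophan fluorescence was read after each addition. Data were fitted to a two-site Adair model, with Kd taken as the reciprocal association constants. Triplicates, mean ± SD.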

hSULT2A1-DHEA complex = biological target: T4, hSULT2A1-DHEA complex (Homo sapiens, UniProt Q06520); assay: Ligand binding to the hSULT2A1-DHEA complex by intrinsic tryptophan fluorescence; conditions: read-out: Kd2(app); enzyme pretreated with 80 μM (0.08 mM) DHEA
T4 sequence (Q06520 1-285): T1 sequence (Q06520 1-285)
How it was run: as §1

hSULT2A1 [4] = biological target: T1, hSULT2A1; conditions: sulfation of pregnenolone; cited from earlier work
[5] = 0.25-20 μM DHEA, 200 μM PAPS, pH 7.0, 37 °C, substrate inhibition equation
[6] = read-out: Kd2(app), in the presence of 100 μM (0.1 mM) PAP

With `C[C@]12CC[C@H](O)CC1=CC[C@@H]1[C@@H]2CC[C@]2(C)C(=O)CC[C@@H]12` [DHEA, dehydroepiandrosterone (5-androsten-3β-ol-17-one)] the “substrate inhibition by DHEA” value (hSULT2A1 [1]; intermediate PAPS 5.0 – 60 μM) was “substrate inhibition was observed”, the “substrate inhibition by DHEA” value (hSULT2A1 [1]; lowest (1.0 μM) and highest (100 and 300 μM) PAPS) was “substrate inhibition was not evident” and the “Kis (substrate inhibition constant)” value (hSULT2A1 [1]; [5]) was 8 ± 3 µM. The Km (hSULT2A1 [1]; [5]) was 0.8 ± 0.3 µM, the Vmax (hSULT2A1 [1]; [5]) was 245 ± 40 nmol/min/mg and the solubility [2] was 80 µM (≈ 23.1 µg/mL). For the same compound, the Kd (hSULT2A1-PAP complex; [6]) was 22 ± 3.2 µM.
Work on `C[C@]12CC[C@H](OS(=O)(=O)O)CC1=CC[C@@H]1[C@@H]2CC[C@]2(C)C(=O)CC[C@@H]12` [DHEAS, dehydroepiandrosterone sulfate] yielded a Kd (hSULT2A1 [3]) of 7.2 ± 0.3 µM, a Kd (hSULT2A1-PAP complex; read-out: Kd1(app), in the presence of 100 μM (0.1 mM) PAP) of 3.3 ± 0.2 µM and a Kd (hSULT2A1-PAP complex; [6]) of 3.3 ± 0.2 µM. It also gave a Kd (hSULT2A1-PAP complex; read-out: Kd(app) (hyperbolic single site), in the presence of 100 μM PAP) of 3.3 ± 0.2 µM.
`Nc1ncnc2c1ncn2[C@@H]1O[C@H](COP(=O)(O)O)[C@@H](OP(=O)(O)O)[C@H]1O` [PAP, adenosine 3′,5′-diphosphate] showed a Kd (hSULT2A1-DHEAS complex; read-out: Kd2(app)) of 415 ± 75 µM and a Kd (hSULT2A1-DHEA complex) of 243 ± 27 µM.
With `Nc1ncnc2c1ncn2[C@@H]1O[C@H](COP(=O)(O)OS(=O)(=O)O)[C@@H](OP(=O)(O)O)[C@H]1O` [PAPS, 3′-phosphoadenosine 5′-phosphosulfate] the “Kd2(app) relative to Kd1(app)” value (hSULT2A1-DHEAS complex; enzyme pretreated with 80 μM DHEAS) was “over 200 fold”, the Kd (hSULT2A1-DHEAS complex; read-out: Kd1(app)) was 1.3 ± 0.4 µM and the Kd (hSULT2A1-DHEAS complex; read-out: Kd2(app)) was 315 ± 27 µM. For the same compound, the “substrate inhibition by PAPS” value (hSULT2A1 [1]; 80 μM DHEA) was “significant substrate inhibition”, the “substrate inhibition by PAPS” value (hSULT2A1 [1]; DHEA 0.1 μM - 2.0 μM) was “no indication that PAPS displayed substrate inhibition” and the “substrate inhibition by PAPS” value (hSULT2A1 [1]; DHEA 5.0 μM or 20 μM) was “did not exhibit substrate inhibition”.
In the case of `CC(=O)[C@H]1CC[C@H]2[C@@H]3CC=C4C[C@@H](O)CC[C@]4(C)[C@H]3CC[C@]12C` [pregnenolone], the “catalytic efficiency (kcat/Km) with hSULT2A1 relative to hSULT2B1 and hSULT2B2” value (hSULT2A1 [4]) is given as 3-8 fold.
